Experimental data as given in ChEMBL document CHEMBL5705907 (BMC Rheumatol, 2018).
The source made the active and inactive calls. The calls are words filed in the database; no cut-off is given here.

Columns and labels:
Rattus norvegicus [1] = test: Antiarthritic activity in adjuvant-induced arthritis Lewis rat model at 3 to 10 mg/kg, po administered for 10 days and measured on day 17 by microCT-scanning analysis; format: functional, organism-based; settings: dose 3-10 mg/kg, time 17.0 day
Summary of the method: (§1)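 Lewis rats with adjuvant-induced arthritis were given vehicle or drug by oral gavage twice daily for 10 days (Day 7–Day 17 post immunization). On Day 17 they were exsanguinated by cardiac puncture under isoflurane. Left rear paws were μCT-scanned, and bone volume and density were determined in a 360 μm vertical section through the tarsal region. Groups were compared with vehicle by Dunnett's test.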

Rattus norvegicus [2] = test: Antiarthritic activity in adjuvant-induced arthritis Lewis rat model assessed as reduction in paw swelling at 5 to 10 mg/kg, po administered for 10 days and measured on day 17; format: functional; parameters: scale not given: the % may be the effect or the level left; settings: dose 5-10 mg/kg, time 17 day
Summary of the method: (§2)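 In rats with adjuvant-induced arthritis, vehicle or drug was given by oral gavage BID for 10 days (Day 7–Day 17 after immunization). Paw swelling was measured by water-displacement plethysmography every other day up to Day 17. Treatment groups were compared with vehicle by Dunnett's multiple comparison test.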

[3] = Inhibition of ABL (unknown origin) by TR-FRET assay; parameters: species or system Homo sapiens
[4] = target: AMP-activated protein kinase, AMPK; test: Inhibition of AMPK (unknown origin) by TR-FRET assay; format: protein-complex assay, Homo sapiens
[5] = target: Cyclin-dependent kinase 11B (Homo sapiens, UniProt P21127); test: Inhibition of CDK11 (unknown origin) by TR-FRET assay
Rattus norvegicus [6] = test: Antiarthritic activity in adjuvant-induced arthritis Lewis rat model assessed as reduction in paw swelling administered for 10 days and measured on day 17; format: functional, organism-based; settings: time 17.0 day; summary of the method: as §2
Rattus norvegicus [7] = test: Antiarthritic activity in adjuvant-induced arthritis po dosed Lewis rat model assessed as bone destruction by measuring reduction in bone volume administered for 10 days and measured on day 17 by microCT-scanning analysis; format: functional, organism-based; settings: dose 0.1-10 mg/kg, time 17.0 day; summary of the method: as §1
Rattus norvegicus [8] = test: Antiarthritic activity in adjuvant-induced arthritis Lewis rat model assessed as bone destruction by measuring reduction in bone volume at 10 mg/kg, po administered for 10 days and measured on day 17 by microCT-scanning analysis; format: functional; parameters: scale not given: the % may be the effect or the level left; settings: time 17 day
Summary of the method: (§3)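 Rats dosed by oral gavage twice daily (BID) with vehicle or drug for 10 days (Day 7–Day 17 post immunization). On Day 17, rats exsanguinated by cardiac puncture under isoflurane; left rear paw scanned by μCT. Bone volume and density determined in a 360 μm vertical section encompassing the tarsal region. Each group compared with vehicle by Dunnett's multiple comparison test.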

Rattus norvegicus [9] = test: Antiarthritic activity in adjuvant-induced arthritis Lewis rat model assessed as bone destruction by measuring reduction in bone volume at 3 mg/kg, po administered for 10 days and measured on day 17 by microCT-scanning analysis; format: functional; parameters: scale not given: the % may be the effect or the level left; settings: time 17 day; summary of the method: as §1
Rattus norvegicus [10] = test: Antiarthritic activity in adjuvant-induced arthritis Lewis rat model assessed as bone destruction by measuring reduction in bone volume at 1 mg/kg, po administered for 10 days and measured on day 17 by microCT-scanning analysis; format: functional; parameters: scale not given: the % may be the effect or the level left; settings: time 17 day; summary of the method: as §3
Rattus norvegicus [11] = test: Antiarthritic activity in adjuvant-induced arthritis Lewis rat model assessed as bone destruction by measuring reduction in bone volume at 0.3 mg/kg, po administered for 10 days and measured on day 17 by microCT-scanning analysis; format: functional; parameters: scale not given: the % may be the effect or the level left; settings: time 17 day; summary of the method: as §3
Rattus norvegicus [12] = test: Antiarthritic activity in adjuvant-induced arthritis Lewis rat model assessed as bone destruction by measuring reduction in bone volume at 0.1 mg/kg, po administered for 10 days and measured on day 17 by microCT-scanning analysis; format: functional; parameters: scale not given: the % may be the effect or the level left; settings: time 17 day; summary of the method: as §1
Rattus norvegicus [13] = test: Antiarthritic activity in adjuvant-induced arthritis Lewis rat model assessed as improvement in synovial hypertrophy at 3 to 10 mg/kg, po administered for 10 days and measured on day 17 by microCT-scanning analysis; format: functional, organism-based; settings: dose 3-10 mg/kg, time 17.0 day
Rattus norvegicus [14] = test: Antiarthritic activity in adjuvant-induced arthritis Lewis rat model assessed as improvement in cartilage damage at 3 to 10 mg/kg, po administered for 10 days and measured on day 17 by microCT-scanning analysis; format: functional, organism-based; settings: dose 3-10 mg/kg, time 17.0 day
Rattus norvegicus [15] = test: Antiarthritic activity in adjuvant-induced arthritis Lewis rat model assessed as improvement in bone erosion at 3 to 10 mg/kg, po administered for 10 days and measured on day 17 by microCT-scanning analysis; format: functional, organism-based; settings: dose 3-10 mg/kg, time 17.0 day
Blood = test: Ex-vivo inhibition of JAK1 in human blood assessed as reduction in IL-6-induced STAT3 phosphorylation at 36 mg/kg, po measured after 12 hrs; format: functional, organism-based
Summary of the method: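 Blood was drawn into sodium heparin tubes at 0, 1, 6 and 12 h after an oral dose. It was stimulated with recombinant human IL-6 (400 ng/ml) for 10 min at 37°C and surface-stained for CD14/CD3 on ice. Samples were lysed/fixed, frozen at −70°C, permeabilized, and stained for pSTAT3 for flow cytometry. Percent inhibition used geometric means of induced minus baseline pSTAT relative to pre-dose.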

Rattus norvegicus [16] = test: Antiarthritic activity in adjuvant-induced arthritis Lewis rat model assessed as improvement in bone erosion at 3 to 10 mg/kg, po administered for 10 days and measured on day 17 by microCT-scanning analysis; settings: dose 3-10 mg/kg, time 17.0 day
Rattus norvegicus [17] = test: Antiarthritic activity in adjuvant-induced arthritis Lewis rat model assessed as improvement in cartilage damage at 3 to 10 mg/kg, po administered for 10 days and measured on day 17 by microCT-scanning analysis; settings: dose 3-10 mg/kg, time 17.0 day
Rattus norvegicus [18] = test: Antiarthritic activity in adjuvant-induced arthritis Lewis rat model assessed as improvement in synovial hypertrophy at 3 to 10 mg/kg, po administered for 10 days and measured on day 17 by microCT-scanning analysis; settings: dose 3-10 mg/kg, time 17.0 day

Cyclin-dependent kinase 11B, sequence (P21127 whole entry): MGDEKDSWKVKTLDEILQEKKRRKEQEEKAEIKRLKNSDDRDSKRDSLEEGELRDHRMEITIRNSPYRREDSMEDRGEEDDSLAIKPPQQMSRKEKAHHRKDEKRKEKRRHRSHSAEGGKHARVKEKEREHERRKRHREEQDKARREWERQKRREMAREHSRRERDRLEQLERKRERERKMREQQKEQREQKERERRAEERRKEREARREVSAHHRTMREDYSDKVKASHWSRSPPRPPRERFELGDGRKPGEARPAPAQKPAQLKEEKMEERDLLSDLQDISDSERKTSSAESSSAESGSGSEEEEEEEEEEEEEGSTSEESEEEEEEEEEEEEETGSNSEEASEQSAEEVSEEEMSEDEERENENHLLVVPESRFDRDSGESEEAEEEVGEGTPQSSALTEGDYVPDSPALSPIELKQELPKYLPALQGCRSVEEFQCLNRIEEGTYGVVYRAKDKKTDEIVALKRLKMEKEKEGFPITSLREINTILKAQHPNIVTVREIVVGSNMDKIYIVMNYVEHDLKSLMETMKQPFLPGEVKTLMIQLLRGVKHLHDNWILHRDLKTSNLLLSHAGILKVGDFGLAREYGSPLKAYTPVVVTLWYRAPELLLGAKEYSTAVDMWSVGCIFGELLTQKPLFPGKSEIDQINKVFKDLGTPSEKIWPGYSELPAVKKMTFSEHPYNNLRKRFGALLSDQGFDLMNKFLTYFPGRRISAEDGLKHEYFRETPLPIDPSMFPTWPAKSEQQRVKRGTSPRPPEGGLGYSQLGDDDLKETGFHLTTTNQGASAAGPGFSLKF

| SMILES | Activity (Rattus norvegicus [1]) | Activity (Rattus norvegicus [2]) | IC50 [3] | IC50 [4] | IC50 [5] | Activity (Rattus norvegicus [6]) | Activity (Rattus norvegicus [7]) | Activity (Rattus norvegicus [8]) | Activity (Rattus norvegicus [9]) | Activity (Rattus norvegicus [10]) | Activity (Rattus norvegicus [11]) | Activity (Rattus norvegicus [12]) | Activity (Rattus norvegicus [13]) | Activity (Rattus norvegicus [14]) | Activity (Rattus norvegicus [15]) | inhibition (Blood) | Activity (Rattus norvegicus [16]) | Activity (Rattus norvegicus [17]) | Activity (Rattus norvegicus [18]) |
| --- | --- | --- | --- | --- | --- | --- | --- | --- | --- | --- | --- | --- | --- | --- | --- | --- | --- | --- | --- |
| C[C@@H]1CCN(C(=O)CC#N)C[C@@H]1N(C)c1ncnc2[nH]ccc12 [TOFACITINIB] | Active | >60% | – | – | – | – | – | – | – | – | – | – | – | – | – | – | – | – | – |
| CC[C@@H]1CN(C(=O)NCC(F)(F)F)C[C@@H]1c1cnc2cnc3[nH]ccc3n12 [UPADACITINIB] | – | >60% | > 10 µM | > 4.5 µM | > 10 µM | Active | Dose-Dependent Effect | 89% | 96% | 63% | 16% | 26% | Active | Active | Active | Active | Active | Active | Active |
